From article PMC10467613 (RSC Chemical Biology, 2023)

Columns and labels:
[1] = molecular target: T1, HsIYD containing 2′-deoxyFMN (Homo sapiens, UniProt Q6PHW0, DEL2-31); assay: flavin fluorescence quenching titration; type: binding
T1 sequence (Q6PHW0 32-289): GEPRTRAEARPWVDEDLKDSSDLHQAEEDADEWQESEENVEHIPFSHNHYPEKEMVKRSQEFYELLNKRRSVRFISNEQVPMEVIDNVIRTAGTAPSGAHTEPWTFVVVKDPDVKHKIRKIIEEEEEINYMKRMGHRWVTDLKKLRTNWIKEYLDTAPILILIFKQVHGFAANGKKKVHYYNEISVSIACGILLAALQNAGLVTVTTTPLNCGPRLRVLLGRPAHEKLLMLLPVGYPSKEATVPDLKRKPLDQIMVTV
Summary of the method: (§1)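 Enzyme: human IYD lacking residues 2–31 (SUMO fusion, tag removed) or T. neapolitana IYD (C-terminal His6; dithionite wash first). FMN was stripped on a Ni column with up to 1.5 M guanidinium HCl, then reloaded with 200 μM 2′-deoxyFMN for 4 h at 4 °C. Ligand was titrated into 3 μM enzyme in 100 mM potassium phosphate pH 7.4 at 25 °C. Flavin fluorescence (ex 450/em 516 nm) was read 2 min after each addition. Kd was fitted from ΔF/F0 versus total enzyme and total ligand.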

[2] = molecular target: T2, TnIYD containing 2′-deoxyFMN (Thermotoga neapolitana, UniProt B9K712); assay: flavin fluorescence quenching titration; type: binding
T2 sequence (B9K712 1-186): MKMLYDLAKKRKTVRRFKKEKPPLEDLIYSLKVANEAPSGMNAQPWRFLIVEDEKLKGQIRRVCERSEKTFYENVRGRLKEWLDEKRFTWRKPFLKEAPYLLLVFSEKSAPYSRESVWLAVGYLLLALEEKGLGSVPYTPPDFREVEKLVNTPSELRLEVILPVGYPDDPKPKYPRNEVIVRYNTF
Summary of the method: as §1

N[C@@H](Cc1ccc(O)c(F)c1)C(=O)O [F-Tyr, 3-Fluoro-L-tyrosine]
Kd [1]: 1500 ± 70 µM

COc1ccc(C[C@H](N)C(=O)O)cc1I [O-Me I-Tyr]
Kd [2]: 6.3 ± 0.7 µM
